Usually IC50 stands for the concentration needed to halve the response being measured.

The values below come from ChEMBL document CHEMBL5223159, “Structural and Functional Characterization of Indane-Core CD4-Mimetic Compounds Substituted with Heterocyclic Amines” (ACS Med Chem Lett, 2023).

Calls of active or inactive are those of the source. The calls are words filed in the database; no cut-off is given here.

Holding throughout (type): functional, organism-based
For experiment [1], the system named is Human immunodeficiency virus 1. Description: Antiviral activity against HIV-1 JRFL infected in HEK293T cells coexpressing firefly luciferase gene incubated for 1 hr. Conditions: Human immunodeficiency virus 1, JRFL, HEK-293T.
Experiment [2] deals with Amphotropic murine leukemia virus. In words: Antiviral activity against A-MLV infected in HEK293T cells coexpressing firefly luciferase gene incubated for 1 hr. Conditions: HEK-293T.
The test system of experiment [3] is Human immunodeficiency virus 1. In words: Antiviral activity against HIV-1 CH58TF infected in primary CD4 T cells isolated from PBMC assessed as antibody dependent cellular toxicity (ADCC) at 50 uM by cell surface staining based assay. In a few lines: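 Primary CD4 T cells from PBMC infected with HIV-1 CH58TF for 48 h, then surface-stained with 1:1000 HIV+ plasma (n = 3) plus 50 μM compound or DMSO vehicle. Bound IgG detected with Alexa Fluor 647 anti-human IgG secondary by flow cytometry. Mean ± SEM.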

Experiment [4] concerns Human immunodeficiency virus 1. In words: Antiviral activity against HIV-1 CH58TF infected in primary CD4 T cells isolated from PBMC assessed as antibody dependent cellular toxicity (ADCC) by measuring killing of p24+ infected cells at 50 uM FACS-based ADCC assay. Conditions: T cell. An outline of the steps: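 CH58TF-infected (48 h) primary CD4 T cells from PBMC served as targets in a FACS-based ADCC assay. Plasma from 3 HIV-1-infected individuals at 1:1000, with 50 μM compound or DMSO vehicle. Read-out is killing of p24+ infected cells. Mean ± SEM.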

For experiment [5], the system named is Human immunodeficiency virus 1. Description: Antiviral activity against HIV-1 JRFL assessed as inhibition of viral growth. Conditions: Human immunodeficiency virus 1, JRFL. In a few lines: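 IC50 against JRFL measured in triplicate. Where more than one triplicate experiment was run, the value is the mean IC50 with SEM and N triplicates.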
The subject of experiment [6] is Human immunodeficiency virus 1. In words: Antiviral activity against HIV-1 JRFL infected in primary CD4 T cells isolated from PBMC assessed as antibody dependent cellular toxicity (ADCC) at 50 uM by cell surface staining based assay.
Experiment [7] has as its system Amphotropic murine leukemia virus. Description: Antiviral activity against A-MLV assessed as inhibition of viral growth. An outline of the steps: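 Control virus pseudotyped with amphotropic MLV Env, tested at concentrations up to 100 μM.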

As for `N=C(N)NC[C@H]1Cc2cc(CN3CCC[C@@H]3C(=O)O)ccc2[C@@H]1NC(=O)C(=O)Nc1ccc(Cl)c(F)c1`, the midpoint of inhibition in experiment [1], the IC50, lay at 32.4 µM.
As for `N=C(N)NC[C@H]1Cc2cc(CN3CCCC3)ccc2[C@@H]1NC(=O)C(=O)Nc1ccc(Cl)c(F)c1`, the results for the concentration for half-maximal inhibition (IC50) in experiment [2] and in experiment [1] were over 100 µM and 4 µM, respectively. Besides, the result in experiment [3] and in experiment [4] was Active.
With `N=C(N)NC[C@H]1Cc2cc(CN3CCCCC3)ccc2[C@@H]1NC(=O)C(=O)Nc1ccc(Cl)c(F)c1`, the IC50 in experiment [2] is over 100 µM; in experiment [1], 5.5 µM.
For the molecule `N=C(N)NC[C@H]1Cc2cc(CN3CCC(C(N)=O)CC3)ccc2[C@@H]1NC(=O)C(=O)Nc1ccc(Cl)c(F)c1`, the IC50 in experiment [1] is 33 µM.
For `N=C(N)NC[C@H]1Cc2cc(CN3CCC[C@@H]3CO)ccc2[C@@H]1NC(=O)C(=O)Nc1ccc(Cl)c(F)c1`, in experiment [1], half-maximal inhibition (IC50) was put at 11.1 µM. For the same molecule, the outcome in experiment [3] and in experiment [4] was Active.
Molecule `N=C(N)NC[C@H]1Cc2cc(CN3CC[C@H](O)C3)ccc2[C@@H]1NC(=O)C(=O)Nc1ccc(Cl)c(F)c1` had an IC50 in experiment [1] of 9.2 µM. Further, the outcome in experiment [3] and in experiment [4] was Active.
Consider `N#CC1CCN(Cc2ccc3c(c2)C[C@H](CNC(=N)N)[C@H]3NC(=O)C(=O)Nc2ccc(Cl)c(F)c2)CC1`, for which the IC50 in experiment [1] was 60.7 µM.
`N=C(N)NC[C@H]1Cc2cc(CN3CCC[C@H]3CO)ccc2[C@@H]1NC(=O)C(=O)Nc1ccc(Cl)c(F)c1` came in with a half-inhibitory concentration (IC50) in experiment [1] of 13.5 µM. Besides, the outcome in experiment [3] and in experiment [4] was Active.
For `N=C(N)NC[C@H]1Cc2cc(CN3CCC[C@H]3C(N)=O)ccc2[C@@H]1NC(=O)C(=O)Nc1ccc(Cl)c(F)c1`, the concentration for half-maximal inhibition (IC50) in experiment [1] turned out to be 12 µM. In addition, the outcome in experiment [3] and in experiment [4] was Active.
For the molecule `N=C(N)NC[C@H]1Cc2cc(CN3CCNCC3)ccc2[C@@H]1NC(=O)C(=O)Nc1ccc(Cl)c(F)c1`, the figures for the IC50 in experiment [2] and in experiment [1] were over 100 µM and 4 µM, respectively. The outcome in experiment [3] and in experiment [4] was Active.
The molecule `N=C(N)NC[C@H]1Cc2cc(CN3CCC[C@H](C(=O)O)C3)ccc2[C@@H]1NC(=O)C(=O)Nc1ccc(Cl)c(F)c1` yielded an IC50 in experiment [1] of 60 µM.
As to `N=C(N)NC[C@H]1Cc2cc(CN3CC[C@@H](N)C3)ccc2[C@@H]1NC(=O)C(=O)Nc1ccc(Cl)c(F)c1`, the IC50 in experiment [1] is 14 µM.
In experiment [1], `N=C(N)NC[C@H]1Cc2cc(CN3CC[C@@H](O)C3)ccc2[C@@H]1NC(=O)C(=O)Nc1ccc(Cl)c(F)c1` yielded a concentration for half-maximal inhibition (IC50) of 10.2 µM. Also, the result in experiment [3] and in experiment [4] was Active.
Take `N=C(N)NC[C@H]1Cc2ccccc2[C@@H]1NC(=O)C(=O)Nc1ccc(Cl)c(F)c1`: the 50% inhibitory concentration (IC50) in experiment [5] was 66.8 µM.
In experiment [1], `N=C(N)NC[C@H]1Cc2cc(CN3CCC[C@H]3C(=O)O)ccc2[C@@H]1NC(=O)C(=O)Nc1ccc(Cl)c(F)c1` had an IC50 of 45.1 µM.
Turning to `COC(=O)[C@@H]1C[C@@H](O)CN1Cc1ccc2c(c1)C[C@H](CNC(=N)N)[C@H]2NC(=O)C(=O)Nc1ccc(Cl)c(F)c1`, the result in experiment [6] and in experiment [4] was inactive. Besides, the half-inhibitory concentration (IC50) in experiment [1] came to 6.4 µM. The outcome in experiment [3] was Active.
`N=C(N)NC[C@H]1Cc2cc(CN[C@H]3CNC[C@@H]3O)ccc2[C@@H]1NC(=O)C(=O)Nc1ccc(Cl)c(F)c1` came in with a half-inhibitory concentration (IC50) in experiment [1] of 7.5 µM. Moreover, the outcome in experiment [3] and in experiment [4] was Active.
In experiment [1], `N=C(N)NC[C@H]1Cc2cc(CN3CCN(c4ccc(F)cc4F)CC3)ccc2[C@@H]1NC(=O)C(=O)Nc1ccc(Cl)c(F)c1` gave a 50% inhibitory concentration (IC50) of 50 µM.
Same read-out and setting: the value for `N=C(N)NC[C@H]1Cc2cc(CN3CC[C@H](N)C3)ccc2[C@@H]1NC(=O)C(=O)Nc1ccc(Cl)c(F)c1` was 10.1 µM.
With `CNCc1ccc2c(c1)C[C@H](CNC(=N)N)[C@H]2NC(=O)C(=O)Nc1ccc(Cl)c(F)c1`, the IC50 in experiment [5] was 9.6 µM; in experiment [7], over 100 µM.
